Calls of active or inactive are those of the source. The rule behind the calls is not given here.
Legend:
Neutrophil [1] = test: Cytotoxicity against human neutrophils assessed as viable cells after 2 hrs; type: functional; set-up: concentration or dose not given beside the values
Outline: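 Human neutrophils (2 × 10⁶/mL) from healthy donors were incubated 2 h at 37 °C under CO₂ in HBSS:PBS (3:1) with 1 mg/mL BSA, with compounds. Membrane integrity was read by fluorescein diacetate/ethidium bromide staining for 10 min at room temperature, under UV dark-field microscopy. Green cells were scored viable; red nuclei were scored necrotic.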

Neutrophil [2] = test: Inhibition of IL8-induced neutrophil chemotaxis after 45 mins by Boyden chamber assay; type: functional, cell-based; details: Homo sapiens, 0.75 h
Outline: (§1)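 Leading-front Boyden assay with donor neutrophils. Cells were preincubated 15 min at room temperature ± compound. Then 4 × 10⁵ cells were placed above a 3 µm cellulose ester filter, with IL8 or fMLP below. After 45 min at 37 °C, filters were hematoxylin-stained and the leading-front distance was read at ×400, 5 fields per filter, in duplicate. Net migration = stimulated minus spontaneous. IC₅₀ came from nonlinear regression, ≥3 experiments.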

Neutrophil [3] = test: Inhibition of fMLP-induced neutrophil chemotaxis after 45 mins by Boyden chamber assay; type: functional, cell-based; details: Homo sapiens; outline: as §1
Mus musculus [4] = test: Inhibition of peritoneal granulocyte count in zymosan-induced Swiss mouse peritoneal fluid at 100 mg/kg, po; type: functional
Outline: (§2)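 Male Swiss mice (25-30 g), fasted 16 h, n = 8 per group, were dosed orally 1 h before i.p. zymosan (5 mg/mL, 0.2 mL). Dexamethasone 1 mg/kg os served as reference. At 4 h, peritoneal lavage used 3 mL PBS with 3 mM EDTA. Total leukocytes were counted in a Neubauer chamber (Türk 1:100), with differentials by light microscopy. Counts were compared with vehicle by Student's t-test.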

Mus musculus [5] = test: Lymphocyte percentage in zymosan-induced Swiss mouse peritoneal fluid at 100 mg/kg, po
Mus musculus [6] = test: Monocyte percentage in zymosan-induced Swiss mouse peritoneal fluid at 100 mg/kg, po
Mus musculus [7] = test: Inhibition of peritoneal cell count in zymosan-induced Swiss mouse peritoneal fluid at 100 mg/kg, po; type: functional; outline: as §2
Mus musculus [8] = test: Granulocyte percentage in zymosan-induced Swiss mouse peritoneal fluid at 100 mg/kg, po
Mus musculus [9] = test: Inhibition of peritoneal cell count in zymosan-induced Swiss mouse peritoneal fluid at 1 mg/kg, po; type: functional; details: read-out: Inhibition; outline: as §2
Mus musculus [10] = test: Percentage of granulocytes in zymosan-induced Swiss mouse peritoneal fluid at 1 mg/kg, po
Mus musculus [11] = test: Percentage of monocytes in zymosan-induced Swiss mouse peritoneal fluid at 1 mg/kg, po
Mus musculus [12] = test: Inhibition of peritoneal granulocyte count in zymosan-induced Swiss mouse peritoneal fluid at 1 mg/kg, po; type: functional; outline: as §2
Mus musculus [13] = test: Percentage of lymphocytes in zymosan-induced Swiss mouse peritoneal fluid at 1 mg/kg, po

SMILES | Activity (Neutrophil [1]) [%] | IC50 (Neutrophil [2]) [nM] | Activity (Neutrophil [3]) | other results
CC(C)NC(=O)Nc1c(C#N)cnn1CC(O)c1ccccc1 (stereo not given) | 90 | 35 | inactive | 
CCOC(=O)c1cnn(CC(O)c2ccccc2)c1NC(=O)Nc1cccc(Br)c1 (stereo not given) | 90 | 424 | inactive | 
CCOC(=O)c1cnn(CC(O)c2ccccc2)c1NC(=O)Nc1cccc(F)c1 (stereo not given) | 90 | 36 | inactive | inhibition in vivo at 100 mg/kg (Mus musculus [4]): 33%; % lymphocytes at 100 mg/kg (Mus musculus [5]): 28%; % monocytes at 100 mg/kg (Mus musculus [6]): 10%; inhibition in vivo at 100 mg/kg (Mus musculus [7]): 29%; % granulocytes at 100 mg/kg (Mus musculus [8]): 62%
CC(C)NC(=O)Nc1c(C(=O)O)cnn1CC(O)c1ccccc1 (stereo not given) | 90 | 251 | inactive | 
CCOC(=O)c1cnn(CC(O)c2ccccc2)c1NC(=O)NCc1ccccc1Cl (stereo not given) | 90 | 1240 | inactive | 
CCOC(=O)c1cnn(CC(O)c2ccccc2)c1NC(=O)N1CCCC1 (stereo not given) | 90 | 4950 | inactive | 
N#Cc1cnn(CC(O)c2ccccc2)c1NC(=O)Nc1ccccc1 (stereo not given) | 90 | 225 | inactive | 
CCOC(=O)c1cnn(CC(O)c2ccccc2)c1NC(=O)Nc1ccc(Br)cc1 (stereo not given) | 90 | 92 | inactive | 
CCOC(=O)c1cnn(CC(O)c2ccccc2)c1NC(=O)NCc1ccc(Br)cc1 (stereo not given) | 90 | 3890 | inactive | 
CCOC(=O)c1cnn(CC(O)c2ccccc2)c1NC(=O)N1CCN(Cc2ccccc2)CC1 (stereo not given) | 90 |  | inactive | 
CCOC(=O)c1cnn(CC(O)c2ccccc2)c1NC(=O)Nc1ccc(F)cc1 (stereo not given) | 90 | 33 | inactive | 
CCOC(=O)c1cnn(CC(O)c2ccccc2)c1NC(=O)NCc1cccc(Cl)c1 (stereo not given) | 90 | 570 | inactive | 
CCOC(=O)c1cnn(CC(O)c2ccccc2)c1NC(=O)NCc1ccc(Cl)cc1 (stereo not given) | 90 | 935 | inactive | 
CCOC(=O)c1cnn(CC(O)c2ccccc2)c1NC(=O)Nc1ccccc1OC (stereo not given) | 90 | 1200 | inactive | 
CCOC(=O)c1cnn(CC(O)c2ccccc2)c1NC(=O)NCc1ccc(F)cc1 (stereo not given) | 90 | 212 | inactive | 
C[C@@H]1C[C@H]2[C@@H]3CCC4=CC(=O)C=C[C@]4(C)[C@@]3(F)[C@@H](O)C[C@]2(C)[C@@]1(O)C(=O)CO [DEXAMETHASONE] |  |  |  | inhibition in vivo at 1 mg/kg (Mus musculus [9]): 33%; % granulocytes at 1 mg/kg (Mus musculus [10]): 42%; % monocytes at 1 mg/kg (Mus musculus [11]): 14%; inhibition in vivo at 1 mg/kg (Mus musculus [12]): 62%; % lymphocytes at 1 mg/kg (Mus musculus [13]): 44%
CCOC(=O)c1cnn(CC(O)c2ccccc2)c1NC(=O)N1CCN(C)CC1 (stereo not given) | 90 | 865 | inactive | 

SMILES | Activity (Neutrophil [1]) [%] | IC50 (Neutrophil [2]) [nM] | Activity (Neutrophil [3]) | other results
CCOCCNC(=O)Nc1c(C(=O)OCC)cnn1CC(O)c1ccccc1 (stereo not given) | 90 | 1000 | inactive | 
CCOC(=O)c1cnn(CC(O)c2ccccc2)c1NC(=O)Nc1ccc(Cl)cc1 (stereo not given) | 90 | 345 | inactive | 
CCOC(=O)c1cnn(CC(O)c2ccccc2)c1NC(=O)NCc1ccccc1Br (stereo not given) | 90 | 1780 | inactive | 
CCOC(=O)c1cnn(CC(O)c2ccccc2)c1NC(=O)Nc1cccc(OC)c1 (stereo not given) | 90 | 1400 | inactive | 
CCOC(=O)c1cnn(CC(O)c2ccccc2)c1NC(=O)NCc1cccc(Br)c1 (stereo not given) | 90 | 198 | inactive | 
CCOC(=O)c1cnn(CC(O)c2ccccc2)c1NC(=O)NCc1cccc(F)c1 (stereo not given) | 90 | 318 | inactive | 
CCOC(=O)c1cnn(CC(O)c2ccccc2)c1NC(=O)Nc1ccccc1F (stereo not given) | 90 | 33 | inactive | 
CCOC(=O)c1cnn(CC(O)c2ccccc2)c1NC(=O)Nc1cccc(Cl)c1 (stereo not given) | 90 | 1560 | inactive | 
CCOC(=O)c1cnn(CC(O)c2ccccc2)c1NC(=O)Nc1cccc(C)c1 (stereo not given) | 90 | 398 | inactive | 
CCOC(=O)c1cnn(CC(O)c2ccccc2)c1NC(=O)N1CCOCC1 (stereo not given) | 90 | 950 | inactive | 
CCOC(=O)c1cnn(CC(O)c2ccccc2)c1NC(=O)NCc1ccccc1F (stereo not given) | 90 | 1490 | inactive | 
CCOC(=O)c1cnn(CC(O)c2ccccc2)c1NC(=O)N1CCCCC1 (stereo not given) | 90 | 3090 | inactive | 
CC(C)NC(=O)Nc1ccnn1CC(O)c1ccccc1 (stereo not given) | 90 | 825 | inactive | 
CCOC(=O)c1cnn(CC(O)c2ccccc2)c1NC(=O)NC1CC1 (stereo not given) | 90 | 5520 | inactive | 
CCOC(=O)c1cnn(CC(O)c2ccccc2)c1NC(=O)Nc1ccc(C)cc1 (stereo not given) | 90 | 445 | inactive | 
CCOC(=O)c1cnn(CC(O)c2ccccc2)c1NC(=O)NCCc1ccccc1 (stereo not given) | 90 | 610 | inactive | 

Source: ChEMBL document CHEMBL1146234, “Synthesis and biological evaluation of N-pyrazolyl-N'-alkyl/benzyl/phenylureas: a new class of potent inhibitors of interleukin 8-induced neutrophil chemotaxis” (J Med Chem, 2007)
